Assays:
[1] = tested on: Homo sapiens; assay: AUC (0 to infinity) in patient (3 patients) with renal insufficiency at 250 mg, po assessed as hydroxy flutamide administered as single dose by gas chromatography; type: ADME, organism-based; set-up: dose 250 mg, time infinity, route oral; conditions: in vivo
[2] = tested on: Homo sapiens; assay: Terminal half life in patient (3 patients) with renal insufficiency assessed as hydroxy flutamide at 250 mg, po administered as single dose by gas chromatography; type: ADME, organism-based; conditions: in vivo
Procedure, shortened: (§1)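 Males grouped by 24 h CLcr normalised to body surface area (>80, 50–80, 30–49, 5–29 ml min−1 1.73 m−2), fasted 10 h pre-dose and 4 h post-dose, given a single oral 250 mg flutamide dose. Plasma sampled 0–96 h; urine collected in blocks to 96 h. Flutamide and hydroxyflutamide measured by GC with electron-capture detection. Renal CL = Ae(0,96 h)/AUC(0,96 h); t1/2 = 0.693/λz.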

[3] = AUC (0 to 24 hrs) in patient (4 patients) with renal insufficiency at 250 mg, po administered as single dose by gas chromatography; type: ADME, organism-based; set-up: dose 250 mg, time < 24 hr, route oral; conditions: human, in vivo
[4] = Drug excretion in urine of patient (4 patients) with renal insufficiency at 250 mg, po administered as single dose by gas chromatography; type: ADME, organism-based; conditions: human, in vivo; procedure, shortened: as §1
[5] = tested on: Homo sapiens; assay: AUC (0 to 24 hrs) in patient (4 patients) with renal insufficiency assessed as hydroxy flutamide at 250 mg, po administered as single dose by gas chromatography; type: ADME, organism-based; set-up: dose 250 mg, time < 24 hr, route oral; conditions: in vivo
[6] = tested on: Homo sapiens; assay: AUC (0 to 96 hrs) in patient (4 patients) with renal insufficiency at 250 mg, po assessed as hydroxy flutamide administered as single dose by gas chromatography; type: ADME, organism-based; set-up: dose 250 mg, time < 96 hr, route oral; conditions: in vivo
[7] = Drug excretion in urine of patient (4 patients) with renal insufficiency assessed as hydroxy flutamide at 250 mg, po administered as single dose by gas chromatography; type: ADME, organism-based; conditions: human, in vivo; procedure, shortened: as §1
[8] = AUC (0 to 96 hrs) in patient (6 patients) with renal insufficiency at 250 mg, po administered as single dose 4 hrs prior to hemodialysis treatment measured at starting time of dialysis and post dialysis treatment by gas chromatography; type: ADME, organism-based; set-up: dose 250 mg, time < 96 hr, route oral; conditions: human, in vivo
[9] = Drug excretion in urine of patient (6 patients) with renal insufficiency at 250 mg, po administered as single dose 4 hrs prior to hemodialysis treatment measured at starting time of dialysis and post dialysis treatment by gas chromatography; type: ADME, organism-based; conditions: human, in vivo
Procedure, shortened: (§2)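 Group V haemodialysis males (CLcr <5 ml min−1 1.73 m−2). Single oral 250 mg flutamide (two 125 mg capsules) right after HD; after 14-day washout, same dose 4 h before HD lasting 2–4 h. Venous samples to 48 h, arterial/venous during HD, dialysate in hourly blocks. GC with 63Ni electron-capture detection. CL(HD) = dialysate Ae(HD)/arterial AUC(HD); renal CL = Ae(0,48)/AUC(0,48 h).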

[10] = tested on: Homo sapiens; assay: Cmax in patient (6 patients) with renal insufficiency assessed as hydroxy flutamide at 250 mg, po administered as single dose 4 hrs prior to hemodialysis treatment measured at starting time of dialysis and post dialysis treatment by gas chromatography; type: ADME, organism-based; set-up: dose 250 mg, route oral; conditions: in vivo
[11] = tested on: Homo sapiens; assay: AUC (0 to 96 hrs) in patient (6 patients) with renal insufficiency assessed as hydroxy flutamide at 250 mg, po administered as single dose 4 hrs prior to hemodialysis treatment measured at starting time of dialysis and post dialysis treatment by gas chromatography; type: ADME, organism-based; set-up: time < 96 hr, dose 250 mg, route oral; conditions: in vivo
[12] = Drug excretion in urine of patient (6 patients) with renal insufficiency assessed as hydroxy flutamide at 250 mg, po administered as single dose 4 hrs prior to hemodialysis treatment measured at starting time of dialysis and post dialysis treatment by gas chromatography; type: ADME, organism-based; conditions: human, in vivo; procedure, shortened: as §2
[13] = Drug recovery in dialysate of patient (6 patients) with renal insufficiency assessed as hydroxy flutamide at 250 mg, po administered as single dose 4 hrs prior to hemodialysis treatment measured during dialysis treatment by gas chromatography; type: ADME, organism-based; conditions: human, in vivo; procedure, shortened: as §2
[14] = Tmax in patient (6 patients) with renal insufficiency at 250 mg, po administered as single dose by gas chromatography; type: ADME, organism-based; conditions: human, in vivo; procedure, shortened: as §1
[15] = tested on: Homo sapiens; assay: Cmax in patient (6 patients) with renal insufficiency assessed as hydroxy flutamide at 250 mg, po administered as single dose by gas chromatography; type: ADME, organism-based; set-up: dose 250 mg, route oral; conditions: in vivo
[16] = Drug excretion in urine of patient (6 patients) with renal insufficiency at 250 mg, po administered as single dose by gas chromatography; type: ADME, organism-based; conditions: human, in vivo; procedure, shortened: as §1
[17] = tested on: Homo sapiens; assay: Final time point in terminal phase in patient (6 patients) with renal insufficiency at 250 mg, po administered as single dose by gas chromatography; type: ADME, organism-based; conditions: in vivo; procedure, shortened: as §1
[18] = tested on: Homo sapiens; assay: Tmax in patient (6 patients) with renal insufficiency assessed as hydroxy flutamide at 250 mg, po administered as single dose by gas chromatography; type: ADME, organism-based; conditions: in vivo; procedure, shortened: as §1
[19] = tested on: Homo sapiens; assay: AUC (0 to 96 hrs) in patient (6 patients) with renal insufficiency at 250 mg, po assessed as hydroxy flutamide administered as single dose by gas chromatography; type: ADME, organism-based; set-up: dose 250 mg, time < 96 hr, route oral; conditions: in vivo
[20] = tested on: Homo sapiens; assay: Final time point in terminal phase in patient (6 patients) with renal insufficiency assessed as hydroxy flutamide at 250 mg, po administered as single dose by gas chromatography; type: ADME, organism-based; conditions: in vivo; procedure, shortened: as §1
[21] = Tmax in patient (7 patients) with renal insufficiency at 250 mg, po administered as single dose by gas chromatography; type: ADME, organism-based; conditions: human, in vivo; procedure, shortened: as §1
[22] = AUC (0 to 24 hrs) in patient (7 patients) with renal insufficiency at 250 mg, po administered as single dose by gas chromatography; type: ADME, organism-based; set-up: dose 250 mg, time < 24 hr, route oral; conditions: human, in vivo
[23] = Drug excretion in dialysate of patient with renal insufficiency at 250 mg, po administered first dose followed by 14 days wash out period and administered second dose 4 hrs prior to hemodialysis measured during hemodialysis treatment by gas chromatography; type: ADME, organism-based; conditions: human, in vivo; procedure, shortened: as §2
[24] = Half life in patient with renal insufficiency at 250 mg, po administered first dose followed by 14 days wash out period and administered second dose 4 hrs prior to hemodialysis day measured during hemodialysis treatment by gas chromatography; type: ADME, organism-based; conditions: human, in vivo; procedure, shortened: as §2
[25] = tested on: Homo sapiens; assay: Toxicity in patient with renal insufficiency assessed as fatigue at 250 mg, po administered as single dose; type: organism-based; conditions: in vivo
Procedure, shortened: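 26 male subjects in groups by 24 h creatinine clearance (normalized to body surface area): >80, 50–80, 30–49, 5–29, <5 ml min−1 1.73 m−2 on haemodialysis. Given as two 125 mg capsules after a 10 h fast, continued 4 h post-dose. Prescription drugs withheld for the same period. Subjects confined 12 h pre-dose to 48 h post-dose, with adverse events compared across renal-function groups.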

[26] = Plasma protein binding in healthy geriatric volunteer by equilibrium dialysis method; type: ADME, cell-free; conditions: human, read-out: PPB
[27] = Drug excretion in urine of patient (7 patients) with renal insufficiency at 250 mg, po administered as single dose by gas chromatography; type: ADME, organism-based; conditions: human, in vivo; procedure, shortened: as §1
[28] = tested on: Homo sapiens; assay: Tmax in patient (7 patients) with renal insufficiency assessed as hydroxy flutamide at 250 mg, po administered as single dose by gas chromatography; type: ADME, organism-based; conditions: in vivo; procedure, shortened: as §1
[29] = tested on: Homo sapiens; assay: AUC (0 to 96 hrs) in patient (7 patients) with renal insufficiency at 250 mg, po assessed as hydroxy flutamide administered as single dose by gas chromatography; type: ADME, organism-based; set-up: time < 96 hr, dose 250 mg, route oral; conditions: in vivo
[30] = tested on: Homo sapiens; assay: AUClast in patient (7 patients) with renal insufficiency at 250 mg, po assessed as hydroxy flutamide administered as single dose by gas chromatography; type: ADME, organism-based; set-up: dose 250 mg, time 0 - last, route oral; conditions: in vivo
[31] = tested on: Homo sapiens; assay: Final time point in terminal phase in patient (3 patients) with renal insufficiency at 250 mg, po administered as single dose by gas chromatography; type: ADME, organism-based; conditions: in vivo; procedure, shortened: as §1
[32] = tested on: Homo sapiens; assay: Tmax in patient (3 patients) with renal insufficiency assessed as hydroxy flutamide at 250 mg, po administered as single dose by gas chromatography; type: ADME, organism-based; conditions: in vivo; procedure, shortened: as §1

SMILES: CC(C)C(=O)Nc1ccc([N+](=O)[O-])c(C(F)(F)F)c1 [FLUTAMIDE]
- AUC [1]: 6907 ng·h/mL
- beta t1/2 [2]: 8 h
- AUC(0-t) at 24 h [3]: 107 ng·h/mL
- Drug excretion [4]: 30 µg
- AUC [5]: 5821 ng·h/mL
- AUC [6]: 6499 ng·h/mL
- Drug excretion [7]: 92 µg
- AUC(0-t) at 96 h [8]: 217 ng·h/mL
- Drug excretion [9]: 0 µg
- Cmax [10]: 869 ng/mL
- AUC [11]: 5963 ng·h/mL
- Drug excretion [12]: 5 µg
- Drug recovery [13]: 1.2 mg
- Tmax [14]: 1.4 h
- Cmax [15]: 1070 ng/mL
- Drug excretion [16]: 24.4 µg
- Time [17]: 4.4 h
- Tmax [18]: 1.9 h
- AUC [19]: 5527 ng·h/mL
- Time [20]: 46 h
- Tmax [21]: 1.7 h
- AUC(0-t) at 24 h [22]: 59.8 ng·h/mL
- Drug excretion [23]: 1158 µg
- half-life [24]: 4.3 h
- Activity [25]: 12%
- fraction unbound [26]: < 0.06
- Drug excretion [27]: 39 µg
- Tmax [28]: 2.3 h
- AUC [29]: 4993 ng·h/mL
- AUClast [30]: 4928 ng·h/mL
- Time [31]: 6 h
- Tmax [32]: 3 h

— ChEMBL document CHEMBL3784969, “Pharmacokinetics of flutamide in patients with renal insufficiency” (Br J Clin Pharmacol, 1999)
